The source made the active and inactive calls. The rule behind the calls is not given here.
How the values were obtained:
[1] = MRT (0 to infinity) in Sprague-Dawley rat at 1 mg/kg, iv measured after 2 to 720 mins by LC-tandem mass spectrometry analysis; type: ADME, organism-based; details: in vivo
Method in brief: (§1)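 Male Sprague–Dawley rats (190-210 g), fasted 12 h, given 1 mg/kg i.v. or 10 mg/kg p.o. in DMSO/5% glucose water (1:9). Blood sampled at 2–720 min (i.v.) or 5–720 min (p.o.). Plasma proteins precipitated with methanol using caffeine internal standard, then LC-MS/MS. Noncompartmental analysis; F = AUC0-∞ ratio corrected for dose; triplicate ±SD.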

Mus musculus = test: Inhibition of c-KIT phosphorylation at Y719 residue in tumor of human GIST5R cells xenografted in nude mouse at 100 mg/kg, po administered as single dose and measured after 2 hrs; type: functional, organism-based
Method in brief: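 Female nu/nu mice bearing subcutaneous GIST-5R xenografts (cells in Matrigel, right flank) given one oral gavage dose of 100 mg/kg in HKI suspension (0.5% methocellulose/0.4% Tween80 in ddH2O). Tumors collected over a 2 h time course; p-c-KIT, p-ERK and p-AKT assessed by Western blot; plasma drug levels monitored in parallel.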

[2] = tested on: Mast/stem cell growth factor receptor Kit (Homo sapiens), P10721 [N822K]; test: Inhibition of TEL fused c-KIT N822K mutant (unknown origin) transfected in mouse BAF3 cells assessed as growth inhibition after 72 hrs by CCK8 assay; type: cell-based
Method in brief: (§2)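 Tel-c-KIT-transformed BaF3 lines (IL-3 independent) kept in RPMI 1640 with 10% FBS, 2% L-glutamine and pen/strep. Cells at 1.5 to 5 × 10^4 cells/mL mixed with graded compound and incubated 72 h at 37 °C, 5% CO2. Viability by CCK-8 absorbance at 450 nm, normalized to DMSO. GI50 from dose–response fit.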

[3] = Apparent clearance in Sprague-Dawley rat at 10 mg/kg, po measured after 5 to 720 mins by LC-tandem mass spectrometry analysis; type: ADME, organism-based; details: in vivo, read-out: CL(app) (converted)
Method in brief: (§3)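 Male Sprague-Dawley rats (190-210 g), fasted 12 h, randomized into two groups: 1 mg/kg i.v. or 10 mg/kg p.o., both formulated in 10% DMSO/90% of 5% glucose water. Blood sampled at 2-720 min (i.v.) or 5-720 min (p.o.). Plasma protein-precipitated with methanol, caffeine internal standard, LC-MS/MS. Noncompartmental analysis; triplicate, ±SD.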

[4] = tested on: Mast/stem cell growth factor receptor Kit (Homo sapiens), P10721 [UNDEFINED MUTATION]; test: Inhibition of c-KIT 560 to 578 deletion/T670I double mutant in human GISTT1 cells assessed as reduction in c-KIT autophosphorylation at Y719 residue at 0.1 uM to 3 uM after 1 hr by Western blot analysis; type: cell-based
Method in brief: (§4)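 Serial compound dilutions applied for 1 h to GIST-T1, GIST-T1-T670I (CRISPR/Cas9 T670I knock-in, clone confirmed by Sanger sequencing) or GIST-5R cells in DMEM with 10% FBS. Cells then lysed and phospho-proteins detected by standard Western blotting.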

[5] = Cmax in mouse at 10 mg/kg, po measured after 5 to 720 mins by LC-tandem mass spectrometry analysis; type: ADME, organism-based; parameters: dose 10 mg/kg, route oral; details: in vivo
Method in brief: (§5)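 Mice dosed 1 mg/kg i.v. or 10 mg/kg p.o.; plasma drug levels by LC-MS/MS, parameters by noncompartmental analysis; values not from triplicate testing.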

[6] = Half-life in Sprague-Dawley rat at 1 mg/kg, iv measured after 2 to 720 mins by LC-tandem mass spectrometry analysis; type: ADME, organism-based; details: in vivo; method in brief: as §3
GISTT1 = test: Antiproliferative activity against human GISTT1 cells harboring c-KIT 560 to 578 deletion/T670I double mutant incubated for 72 hrs by CCK8 assay; type: functional; details: GISTT1, 72 h
Method in brief: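 Adherent GIST cells seeded at 1.5-5 × 10^4 cells/mL and left overnight at 37 °C, 5% CO2. Medium then replaced with medium holding serial compound dilutions; 72 h incubation. Viability by CCK-8, absorbance at 450 nm, normalized to DMSO control; GI50 from dose-response fit.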

[7] = tested on: Mast/stem cell growth factor receptor Kit (Homo sapiens), P10721 [UNDEFINED MUTATION]; test: Inhibition of c-KIT 560 to 578 deletion mutant in human GISTT1 cells assessed as reduction in S6 phosphorylation at S235/S236 residue at 0.1 uM to 3 uM after 1 hr by Western blot analysis; type: cell-based; method in brief: as §4
[8] = molecular target: Mast/stem cell growth factor receptor Kit (Homo sapiens, UniProt P10721, T670I); test: Inhibition of TEL fused wild type c-KIT T670I mutant (unknown origin) transfected in mouse BaF3 cells assessed as reduction in phosphorylation at Y703 residue after 2 hrs by Western blot analysis; type: cell-based
Homo sapiens = species on record: Homo sapiens; test: Induction of apoptosis in human GIST5R cells harboring c-KIT 560 to 578 deletion/T670I double mutant assessed as increase in cleaved caspase level after 24 hrs by Western blot analysis; type: functional, cell-based
[9] = AUC (0 to t) in Sprague-Dawley rat at 1 mg/kg, iv measured after 2 to 720 mins by LC-tandem mass spectrometry analysis; type: ADME, organism-based; details: in vivo; method in brief: as §3
[10] = Apparent volume of distribution in mouse at 10 mg/kg, po measured after 5 to 720 mins by LC-tandem mass spectrometry analysis; type: ADME, organism-based; details: in vivo; method in brief: as §5
[11] = molecular target: Platelet-derived growth factor receptor alpha (Homo sapiens, UniProt P16234); test: Binding affinity to wild-type human partial length PDGFRA (V575 to D1002 residues) expressed in mammalian expression system assessed as enzyme remaining activity at 1 uM by Kinomescan assay relative to control
[12] = Oral bioavailability in Sprague-Dawley rat at 10 mg/kg measured after 5 to 720 mins by LC-tandem mass spectrometry analysis; type: ADME, organism-based; details: in vivo; method in brief: as §1
[13] = AUC (0 to infinity) in Sprague-Dawley rat at 1 mg/kg, iv measured after 2 to 720 mins by LC-tandem mass spectrometry analysis; type: ADME, organism-based; parameters: dose 1 mg/kg, route intravenous, time infinity; details: in vivo; method in brief: as §3
[14] = tested on: Mast/stem cell growth factor receptor Kit (Homo sapiens), P10721 [V559D,V654A]; test: Inhibition of TEL fused c-KIT V654A/V559D double mutant (unknown origin) transfected in mouse BAF3 cells assessed as growth inhibition after 72 hrs by CCK8 assay; type: cell-based; method in brief: as §2
Sequence of Mast/stem cell growth factor receptor Kit (Homo sapiens), P10721 [V559D,V654A] (P10721 whole entry V559D/V654A, the tested form may be a part): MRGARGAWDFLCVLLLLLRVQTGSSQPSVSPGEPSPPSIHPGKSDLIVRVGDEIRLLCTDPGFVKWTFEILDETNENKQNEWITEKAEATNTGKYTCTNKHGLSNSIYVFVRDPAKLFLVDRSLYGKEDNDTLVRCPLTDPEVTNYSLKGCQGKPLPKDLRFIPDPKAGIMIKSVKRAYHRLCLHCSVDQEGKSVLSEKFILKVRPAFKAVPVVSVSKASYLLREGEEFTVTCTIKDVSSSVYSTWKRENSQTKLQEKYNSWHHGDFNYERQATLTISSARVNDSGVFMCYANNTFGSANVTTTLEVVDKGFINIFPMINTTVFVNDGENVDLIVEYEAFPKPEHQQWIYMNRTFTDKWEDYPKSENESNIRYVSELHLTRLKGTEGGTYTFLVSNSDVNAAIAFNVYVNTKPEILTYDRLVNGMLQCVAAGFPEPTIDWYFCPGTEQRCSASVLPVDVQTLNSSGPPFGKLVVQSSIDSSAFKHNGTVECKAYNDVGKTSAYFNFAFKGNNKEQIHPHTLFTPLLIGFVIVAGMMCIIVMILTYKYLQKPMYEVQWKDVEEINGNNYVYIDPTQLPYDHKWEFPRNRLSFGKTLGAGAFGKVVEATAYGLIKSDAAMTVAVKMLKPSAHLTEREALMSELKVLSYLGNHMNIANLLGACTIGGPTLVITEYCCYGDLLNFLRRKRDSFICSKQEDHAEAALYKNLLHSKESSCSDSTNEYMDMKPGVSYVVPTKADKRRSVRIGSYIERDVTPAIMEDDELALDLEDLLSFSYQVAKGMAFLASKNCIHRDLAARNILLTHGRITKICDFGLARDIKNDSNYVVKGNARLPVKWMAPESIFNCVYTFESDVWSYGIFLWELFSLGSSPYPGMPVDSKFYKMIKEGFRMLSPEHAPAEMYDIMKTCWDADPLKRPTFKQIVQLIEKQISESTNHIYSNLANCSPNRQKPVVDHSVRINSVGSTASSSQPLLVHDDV

Sequence of Mast/stem cell growth factor receptor Kit (Homo sapiens), P10721 [UNDEFINED MUTATION] (P10721 whole entry, looked up, stated change not applied, the tested form may be a part): as the sequence (P10721 whole entry V559D/V654A, the tested form may be a part) above, with D559V, A654V counted along it
Sequence of Mast/stem cell growth factor receptor Kit (P10721 26-976 T670I limits assumed): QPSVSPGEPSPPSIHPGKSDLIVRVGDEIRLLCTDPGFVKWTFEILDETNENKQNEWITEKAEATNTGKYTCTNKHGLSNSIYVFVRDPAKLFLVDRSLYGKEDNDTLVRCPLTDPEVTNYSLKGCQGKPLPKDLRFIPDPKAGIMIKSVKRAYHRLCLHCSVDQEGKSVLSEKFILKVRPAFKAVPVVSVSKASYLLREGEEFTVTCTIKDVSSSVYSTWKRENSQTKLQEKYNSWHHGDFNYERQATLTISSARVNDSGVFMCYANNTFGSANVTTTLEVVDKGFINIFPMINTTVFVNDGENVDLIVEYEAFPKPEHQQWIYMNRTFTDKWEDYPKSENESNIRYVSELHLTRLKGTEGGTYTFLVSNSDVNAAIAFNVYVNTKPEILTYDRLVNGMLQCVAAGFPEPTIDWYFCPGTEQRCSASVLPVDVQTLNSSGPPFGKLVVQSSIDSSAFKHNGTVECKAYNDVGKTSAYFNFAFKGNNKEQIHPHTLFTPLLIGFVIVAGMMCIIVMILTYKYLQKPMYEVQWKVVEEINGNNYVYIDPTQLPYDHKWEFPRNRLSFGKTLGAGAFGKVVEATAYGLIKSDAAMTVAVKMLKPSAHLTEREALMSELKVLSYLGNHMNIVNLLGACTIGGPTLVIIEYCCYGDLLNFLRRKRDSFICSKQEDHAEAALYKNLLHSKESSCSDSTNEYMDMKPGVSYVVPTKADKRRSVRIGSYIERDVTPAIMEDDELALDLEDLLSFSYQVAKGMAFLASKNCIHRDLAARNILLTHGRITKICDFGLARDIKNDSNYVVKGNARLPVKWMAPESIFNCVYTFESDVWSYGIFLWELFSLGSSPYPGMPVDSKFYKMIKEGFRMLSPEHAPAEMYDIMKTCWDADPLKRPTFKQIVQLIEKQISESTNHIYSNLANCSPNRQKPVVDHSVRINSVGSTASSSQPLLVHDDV
Sequence of Platelet-derived growth factor receptor alpha (P16234 whole entry, the tested form may be a part): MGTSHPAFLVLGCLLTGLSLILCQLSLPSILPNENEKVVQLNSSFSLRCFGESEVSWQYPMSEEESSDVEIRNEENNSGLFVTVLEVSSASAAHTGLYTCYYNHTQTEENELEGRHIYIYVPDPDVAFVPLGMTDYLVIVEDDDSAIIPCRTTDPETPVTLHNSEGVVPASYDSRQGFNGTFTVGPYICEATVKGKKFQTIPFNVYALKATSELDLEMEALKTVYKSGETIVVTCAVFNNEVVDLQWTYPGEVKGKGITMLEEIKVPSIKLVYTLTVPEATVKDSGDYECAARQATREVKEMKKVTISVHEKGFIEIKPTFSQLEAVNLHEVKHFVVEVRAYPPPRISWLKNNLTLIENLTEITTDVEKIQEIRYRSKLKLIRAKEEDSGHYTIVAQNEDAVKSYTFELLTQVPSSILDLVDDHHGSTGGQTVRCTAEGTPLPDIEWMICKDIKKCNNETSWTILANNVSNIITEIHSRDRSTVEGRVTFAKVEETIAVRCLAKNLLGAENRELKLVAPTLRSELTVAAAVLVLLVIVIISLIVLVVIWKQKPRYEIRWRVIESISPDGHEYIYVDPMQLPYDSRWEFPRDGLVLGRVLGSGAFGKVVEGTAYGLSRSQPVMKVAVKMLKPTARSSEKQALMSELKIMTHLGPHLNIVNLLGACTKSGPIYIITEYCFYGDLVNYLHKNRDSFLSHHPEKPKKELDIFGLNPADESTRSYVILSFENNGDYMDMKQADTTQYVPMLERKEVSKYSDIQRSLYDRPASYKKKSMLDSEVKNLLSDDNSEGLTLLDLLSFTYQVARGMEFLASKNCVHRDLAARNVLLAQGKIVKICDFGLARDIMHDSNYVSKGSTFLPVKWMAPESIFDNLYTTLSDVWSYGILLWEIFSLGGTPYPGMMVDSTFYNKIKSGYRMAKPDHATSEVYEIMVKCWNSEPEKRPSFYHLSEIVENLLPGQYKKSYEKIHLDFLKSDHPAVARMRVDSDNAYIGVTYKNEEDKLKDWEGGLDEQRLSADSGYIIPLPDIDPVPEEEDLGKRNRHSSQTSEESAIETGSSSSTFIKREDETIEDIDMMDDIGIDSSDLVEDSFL
Sequence of Mast/stem cell growth factor receptor Kit (Homo sapiens), P10721 [N822K] (P10721 whole entry N822K, the tested form may be a part): as the sequence (P10721 whole entry V559D/V654A, the tested form may be a part) above, with D559V, A654V, N822K counted along it

SMILES: O=C(CC(=O)Nc1ccc2c(/C=C/c3ccccn3)n[nH]c2c1)Nc1cccc(F)c1
- MRT inf [1]: 6.4 h
- inhibition (Mus musculus): inactive
- GI50 [2]: 6.06 µM
- CL/F [3]: 207 mL/min/kg
- inhibition [4]: Active
- Cmax [5]: 1120 ng/mL
- half-life [6]: 624 min
- GI50 (GISTT1): 288 nM
- inhibition [7]: Active
- EC50 [8]: 77 nM
- Activity (Homo sapiens): Dose-dependent effect
- AUC(0-t) [9]: 259 ng·h/mL
- Vz [10]: 19 L/kg
- Activity [11]: 3.4%
- bioavailability [12]: 27.5%
- AUC(0-inf) [13]: 307 ng·h/mL
- GI50 [14]: 265 nM
